Data set [1] relates to RAW264.7. Briefly: Antiinflammatory activity in mouse RAW264.7 cells assessed as inhibition of LPS-induced TNFalpha production at 5 uM administered 1 hr before LPS challenge measured after 24 hrs by ELISA. A general note: In an ELISA, binding on a coated surface is turned into a signal by an enzyme label.
Data set [2] concerns Mus musculus. The experiment in a line: Antioxidant activity in carrageenan-stimulated ICR mouse assessed as increase in CAT activity at 8 mg/kg, ip measured after 5 hrs. The data set is classed as functional. As to conditions: route intraperitoneal. Summed up:
(§1)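 Male ICR mice (n = 6 per group) received the drug 30 min before intraplantar carrageenan, and paw tissue was taken at the 5th hr. Total SOD was measured by inhibition of cytochrome c reduction, CAT by Aebi's method, and cytosolic GPx by Paglia–Valentine. Activities are in U/mg protein, given as mean ± SEM.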

Data set [3] relates to RAW264.7. The experiment in a line: Antiinflammatory activity in LPS-stimulated mouse RAW264.7 cells assessed as inhibition of iNOS protein expression after 24 hrs by Western blot analysis. The data set is classed as functional, cell-based. On the technique in general: A western blot detects proteins with antibodies after separation by electrophoresis.
Data set [4] has as its system RAW264.7. Briefly: Antiinflammatory activity in mouse RAW264.7 cells assessed as inhibition of LPS-induced NO production administered 1 hr before LPS challenge measured after 24 hrs by Griess method. The data set is classed as functional, cell-based. For orientation: The Griess reaction detects nitrite, a stable product of nitric oxide.
A short description of data set [5]: Antiinflammatory activity in human neutrophils assessed as inhibition of fMLP/CB-induced elastase release. The data set is classed as functional, cell-based. To be noted: Neutrophil.
For data set [6], the system named is Mus musculus. The experiment in a line: Antioxidant activity in carrageenan-stimulated ICR mouse assessed as increase in CAT activity at 4 mg/kg, ip measured after 5 hrs. To be noted: route intraperitoneal. The data set is classed as functional. In a few lines: as §1
Data set [7] deals with RAW264.7. The experiment in a line: Antiinflammatory activity in mouse RAW264.7 cells assessed as inhibition of LPS-induced PGE2 production at 20 uM administered 1 hr before LPS challenge measured after 24 hrs by ELISA.
Data set [8] concerns Mus musculus. Briefly: Antioxidant activity in carrageenan-stimulated ICR mouse assessed as increase in SOD activity at 2 mg/kg, ip measured after 5 hrs. To be noted: route intraperitoneal. The data set is classed as functional. Summed up:
as §1

Data set [9] concerns Mus musculus. The experiment in a line: Antiinflammatory activity in ICR mouse assessed as inhibition of carrageenan-induced hind paw edema at 8 mg/kg, ip measured after 5 hrs. The data set is classed as functional, organism-based. Also noted: dose 8 mg/kg.
The test system of data set [10] is Mus musculus. Briefly: Antiinflammatory activity in ICR mouse assessed as decrease in carrageenan-induced inflammatory response at 8 mg/kg, ip measured after 5 hrs. The data set is classed as functional, organism-based. Also noted: dose 8 mg/kg. Summed up: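 Male ICR mice were dosed 30 min before intraplantar carrageenan, and paw biopsies were taken 5 h later. Tissue was fixed in Dietric solution for 1 week at room temperature, dehydrated in graded ethanol and paraffin-embedded. 7-thickness sections were stained with hematoxylin–eosin or Van Gieson and examined by light microscopy.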

A short description of data set [11]: Antioxidant activity in human neutrophils assessed as inhibition of fMLP/CB-induced superoxide anion generation. The data set is classed as functional, cell-based. To be noted: Neutrophil.
The subject of data set [12] is Mus musculus. Briefly: Antiinflammatory activity in ICR mouse assessed as decrease in carrageenan-induced serum TNFalpha level at 8 mg/kg, ip. The data set is classed as functional, organism-based. Also noted: dose 8 mg/kg. In a few lines:
(§2)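 Male ICR mice (18–25 g, n = 6 per group). Carrageenan was injected intraplantar into the paw, with drug given 30 min beforehand. Serum was collected at the 5th hr. Nitrite was measured colorimetrically by Griess reaction, and TNF-α by commercial ELISA. Data are mean ± SEM.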

The test system of data set [13] is Mus musculus. Briefly: Antiinflammatory activity in carrageenan-stimulated ICR mouse assessed as reduction in iNOS immunoreactive cells at 8 mg/kg, ip measured after 5 hrs. The data set is classed as functional, organism-based. Also noted: dose 8 mg/kg.
Data set [14] has as its system Mus musculus. The experiment in a line: Antiinflammatory activity in carrageenan-stimulated ICR mouse assessed as reduction in COX2 immunoreactive cells at 8 mg/kg, ip measured after 5 hrs. The data set is classed as functional, organism-based. Details: dose 8 mg/kg.
In data set [15] the test system is RAW264.7. The experiment in a line: Antiinflammatory activity in mouse RAW264.7 cells assessed as inhibition of LPS-induced PGE2 production administered 1 hr before LPS challenge measured after 24 hrs by ELISA.
Data set [16] concerns Mus musculus. The experiment in a line: Down regulation of iNOS protein expression in carrageenan-stimulated ICR mouse at 8 mg/kg, ip measured after 5 hrs by Western blot analysis. The data set is classed as functional. As to conditions: route intraperitoneal. Summed up: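 Male ICR mice (18–25 g, n = 6 per group) received intraplantar carrageenan. Paw tissue was taken 5 h after carrageenan. Lysates were made in RIPA buffer and 30 µg protein run on SDS-PAGE/PVDF immunoblot with ECL detection. Band intensities were quantified relative to the carrageenan-alone group across three independent experiments.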

Data set [17] has as its system Mus musculus. The experiment in a line: Antioxidant activity in carrageenan-stimulated ICR mouse assessed as increase in CAT activity at 2 mg/kg, ip measured after 5 hrs. As to conditions: route intraperitoneal. The data set is classed as functional. In a few lines:
as §1

For data set [18], the system named is RAW264.7. The experiment in a line: Antiinflammatory activity in mouse RAW264.7 cells assessed as inhibition of LPS-induced TNFalpha production at 10 uM administered 1 hr before LPS challenge measured after 24 hrs by ELISA.
The subject of data set [19] is Mus musculus. The experiment in a line: Antiinflammatory activity in ICR mouse assessed as decrease in carrageenan-induced serum TNFalpha level at 2 mg/kg, ip. The data set is classed as functional, organism-based. Details: dose 2 mg/kg. In a few lines: as §2
Data set [20] relates to RAW264.7. The experiment in a line: Cytotoxicity against mouse RAW264.7 cells after 24 hrs by MTT assay. The data set is classed as cell-based. As to conditions: raw264.7, 24 h. Summed up:
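RAW 264.7 cells (2 × 10⁵, DMEM + 10% FBS, grown 1 day to near confluence) exposed to test agent with 100 ng/mL LPS for 24 h. After two DPBS washes, 0.5 mg/mL MTT was added for 2 h at 37 °C. Formazan was dissolved in DMSO for 30 min and absorbance read at 570 nm.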

For data set [21], the system named is Mus musculus. The experiment in a line: Antioxidant activity in carrageenan-stimulated ICR mouse assessed as increase in GPx activity at 8 mg/kg, ip measured after 5 hrs. The data set is classed as functional. To be noted: route intraperitoneal. Summed up: as §1
Data set [22] has as its system Mus musculus. Briefly: Antioxidant activity in carrageenan-stimulated ICR mouse assessed as increase in GPx activity at 2 mg/kg, ip measured after 5 hrs. The data set is classed as functional. As to conditions: route intraperitoneal. Summed up:
as §1

Data set [23] relates to Mus musculus. The experiment in a line: Antiinflammatory activity in ICR mouse assessed as decrease in carrageenan-induced serum TNFalpha level at 8 mg/kg, ip measured after 5 hrs. The data set is classed as functional, organism-based. Also noted: dose 8 mg/kg. Summed up:
as §2

≈ marks a conversion by molar mass, not a printed value. Calls of active or inactive are those of the source. The rule behind the calls is not given here.

In the case of `COc1cc(CCCc2c(OC)cc(O)c(OC)c2OC)ccc1O` [VISCOLIN], the result with RAW264.7 [1], with RAW264.7 [7], in the data set with Mus musculus [9], in the data set on Mus musculus [10], with Mus musculus [12] and in the data set on Mus musculus [13] was Active. Also, the result in the data set with Mus musculus [14], with RAW264.7 [18], with Mus musculus [19] and in the data set with Mus musculus [23] was Active. In addition, the Activity with Mus musculus [2] was 4.98 U/mg; with RAW264.7 [3], “Dose-dependent effect”; in the data set with RAW264.7 [4], “Dose-dependent effect”; with Mus musculus [6], 4.28 U/mg; in the data set on Mus musculus [8] it was 2.45 U/mg; in the data set with Mus musculus [16] it was 63.6%. For the same compound, the Activity with Mus musculus [17] was 3.92 U/mg; with RAW264.7 [20], “Non-toxic”; with Mus musculus [21], 11.54 U/mg; in the data set with Mus musculus [22], 8.64 U/mg. The 50% inhibitory concentration (IC50) with RAW264.7 [4] stood at 17.8 µM; in data set [5], 4.93 µg/mL (≈ 14.2 µM); in [11], 0.58 µg/mL (≈ 1.66 µM); with RAW264.7 [15], 14.4 µM.

For orientation: IC50 means the point on the concentration scale where inhibition reaches its midpoint.
